From ChEMBL document CHEMBL3351278, “Pyridine-3-carboxamide-6-yl-ureas as novel inhibitors of bacterial DNA gyrase: structure based design, synthesis, SAR and antimicrobial activity” (Eur J Med Chem, 2014)
Converted amounts (≈) assume the structure as drawn.

Assays:
[1] = tested on: Haemophilus influenzae; experiment: Antibacterial activity against Haemophilus influenzae ATCC 49247 incubated for 24 hrs by broth microdilution method; type: functional; settings: ATCC 49247, 24 h
[2] = tested on: Streptococcus pyogenes; experiment: Antibacterial activity against Streptococcus pyogenes ATCC 51339 expressing ParE A53S mutant incubated for 24 hrs by broth microdilution method; type: functional; settings: ATCC 51339, 24 h
[3] = tested on: Staphylococcus aureus; experiment: Potency shift, ratio of MIC against Staphylococcus aureus ATCC 29213 in presence of 50% horse serum to MIC against taphylococcus aureus ATCC 29213 in absence of 50% horse serum; type: functional
[4] = tested on: Staphylococcus epidermidis; experiment: Antibacterial activity against Staphylococcus epidermidis ATCC 12228 incubated for 24 hrs by broth microdilution method; type: functional; settings: ATCC 12228, 24 h
[5] = molecular target: DNA gyrase (Escherichia coli, UniProt P0AES4+P0AES6); experiment: Inhibition of Escherichia coli GyrB A2B2 subunits assessed reduction in DNA supercoiling activity by malachite green dye based by spectrophotometry; type: protein-complex assay
Method in brief: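 Inhibition was measured as loss of ATPase activity of the E. coli GyrB enzyme and reported as IC50.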

[6] = tested on: Escherichia coli; experiment: Antibacterial activity against Escherichia coli ATCC 25922 incubated for 24 hrs by broth microdilution method; type: functional; settings: ATCC 25922, 24 h
[7] = Retention time of the compound by HPLC method; type: physicochemical
[8] = tested on: Staphylococcus aureus; experiment: Antibacterial activity against Staphylococcus aureus ATCC 29213 expressing GyrB T173N mutant incubated for 24 hrs by broth microdilution method; type: functional; settings: ATCC 29213, 24 h
[9] = tested on: Enterococcus faecalis; experiment: Antibacterial activity against Enterococcus faecalis ATCC 29212 incubated for 24 hrs by broth microdilution method; type: functional; settings: ATCC 29212, 24 h
[10] = tested on: Streptococcus pyogenes; experiment: Antibacterial activity against Streptococcus pyogenes ATCC 51339 incubated for 24 hrs by broth microdilution method; type: functional; settings: ATCC 51339, 24 h
[11] = tested on: Staphylococcus aureus; experiment: Antibacterial activity against Staphylococcus aureus ATCC 29213 expressing GyrB T173N and ParE T167N mutant incubated for 24 hrs by broth microdilution method; type: functional; settings: ATCC 29213, 24 h
[12] = tested on: Escherichia coli; experiment: Antibacterial activity against Escherichia coli N43 expressing efflux pump mutant incubated for 24 hrs by broth microdilution method; type: functional; settings: N43, 24 h
[13] = tested on: Staphylococcus aureus; experiment: Antibacterial activity against Staphylococcus aureus ATCC 29213 incubated for 24 hrs by broth microdilution method; type: functional; settings: ATCC 29213, 24 h
[14] = tested on: Streptococcus pneumoniae; experiment: Antibacterial activity against Streptococcus pneumoniae ATCC 49616 incubated for 24 hrs by broth microdilution method; type: functional; settings: ATCC 49616, 24 h
[15] = tested on: Staphylococcus aureus; experiment: Antibacterial activity against Staphylococcus aureus ATCC 29213 incubated for 24 hrs in presence of 50% horse serum by broth microdilution method; type: functional; settings: ATCC 29213, 24 h
[16] = molecular target: DNA topoisomerase 4 subunit B (Escherichia coli K-12, UniProt P20083); experiment: Inhibition of Escherichia coli ParE
[17] = molecular target: DNA topoisomerase 4 subunit B (Staphylococcus aureus, UniProt P0C1S7); experiment: Inhibition of Staphylococcus aureus ParE
[18] = molecular target: DNA gyrase subunit B (Staphylococcus aureus, UniProt P0A0K8); experiment: Inhibition of Staphylococcus aureus GyrB assessed reduction in DNA supercoiling activity by malachite green dye based by spectrophotometry

Chain of DNA topoisomerase 4 subunit B (Escherichia coli K-12, UniProt P20083) (P20083 whole entry): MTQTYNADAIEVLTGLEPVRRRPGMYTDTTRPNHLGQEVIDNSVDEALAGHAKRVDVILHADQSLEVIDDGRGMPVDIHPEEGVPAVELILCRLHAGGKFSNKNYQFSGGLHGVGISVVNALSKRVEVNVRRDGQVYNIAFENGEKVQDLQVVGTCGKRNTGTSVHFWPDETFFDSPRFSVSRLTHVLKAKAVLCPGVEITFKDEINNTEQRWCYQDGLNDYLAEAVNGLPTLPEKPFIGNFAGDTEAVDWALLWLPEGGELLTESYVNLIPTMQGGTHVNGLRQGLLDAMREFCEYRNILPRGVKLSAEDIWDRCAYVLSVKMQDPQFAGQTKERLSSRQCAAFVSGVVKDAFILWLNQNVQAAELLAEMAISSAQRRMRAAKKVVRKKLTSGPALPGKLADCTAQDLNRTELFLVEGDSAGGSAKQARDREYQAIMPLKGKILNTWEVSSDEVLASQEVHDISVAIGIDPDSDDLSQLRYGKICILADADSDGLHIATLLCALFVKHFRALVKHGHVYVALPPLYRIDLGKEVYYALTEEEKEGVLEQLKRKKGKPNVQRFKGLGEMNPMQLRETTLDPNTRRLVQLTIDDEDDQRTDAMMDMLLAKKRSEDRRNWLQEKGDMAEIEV

Row | IC50 [16] [µM] | IC50 [17] [µM] | IC50 [18] [µM] | SMILES | MIC [1] [µg/mL] | MIC [2] [µg/mL] | Ratio [3] | MIC [4] [µg/mL] | IC50 [5] [µM] | MIC [6] [µg/mL] | Retention_time [7] [min] | MIC [8] [µg/mL] | MIC [9] [µg/mL] | MIC [10] [µg/mL] | MIC [11] [µg/mL] | MIC [12] [µg/mL] | MIC [13] [µg/mL] | MIC [14] [µg/mL] | MIC [15] [µg/mL]
1 | – | – | – | CCNC(=O)Nc1cc(Nc2ccccc2)c(C(=O)Nc2ccc(NC(C)=O)nc2)cn1 | > 64 | 2 (≈ 4.61 µM) | 4 | 0.25 (≈ 0.577 µM) | 0.039 | > 64 | 1.45 | > 64 | 0.125 (≈ 0.288 µM) | 0.5 (≈ 1.15 µM) | > 64 | > 64 | 2 (≈ 4.61 µM) | 0.125 (≈ 0.288 µM) | 8
2 | – | – | – | CCNC(=O)Nc1cc(-n2cccn2)c(C(=O)Nc2cccc(Cl)c2)cn1 | > 64 | 16 (≈ 41.6 µM) | – | 2 (≈ 5.2 µM) | 2.96 | > 64 | 1.83 | 32 (≈ 83.2 µM) | 1 (≈ 2.6 µM) | 4 (≈ 10.4 µM) | > 64 | 32 (≈ 83.2 µM) | 8 (≈ 20.8 µM) | 1 (≈ 2.6 µM) | –
3 | 42 | 0.8 | 0.041 | CCNC(=O)Nc1cc(Nc2ccc(OC)cc2OC)c(C(=O)Nc2cccnc2)cn1 | – | – | – | – | 0.046 | > 64 | – | – | – | – | – | – | 1 (≈ 2.29 µM) | – | –
4 | 0.94 | 0.086 | 0.024 | CCNC(=O)Nc1cc(Nc2ccc(O)cc2)c(C(=O)Nc2cccnc2)cn1 | – | – | – | – | 0.028 | > 64 | – | – | – | – | – | – | 8 (≈ 20.4 µM) | – | –
5 | 0.78 | – | – | CCNC(=O)Nc1cc(Nc2cccc(O)c2)c(C(=O)Nc2cccnc2)cn1 | – | – | – | – | 0.036 | > 64 | – | – | – | – | – | – | – | – | –
6 | – | – | – | CCNC(=O)Nc1cc(Nc2ccccc2)c(C(=O)Nc2ccccc2)cn1 | > 64 | 16 (≈ 42.6 µM) | – | 0.25 (≈ 0.666 µM) | 0.04 | > 64 | 1.58 | 2 (≈ 5.33 µM) | 0.25 (≈ 0.666 µM) | 2 (≈ 5.33 µM) | > 64 | 8 (≈ 21.3 µM) | 1 (≈ 2.66 µM) | 1 (≈ 2.66 µM) | –
7 | – | – | – | CCNC(=O)Nc1cc(Nc2ccccc2)c(C(=O)Nc2cccnc2)cn1 | > 64 | 2 (≈ 5.31 µM) | 4 | 0.25 (≈ 0.664 µM) | 0.17 | > 64 | 1.36 | 4 (≈ 10.6 µM) | 0.125 (≈ 0.332 µM) | 1 (≈ 2.66 µM) | > 64 | 8 (≈ 21.3 µM) | 1 (≈ 2.66 µM) | 0.25 (≈ 0.664 µM) | 4
8 | – | – | – | CCNC(=O)Nc1cc(Nc2ccccc2)c(C(=O)Nc2cccc(C)c2)cn1 | > 64 | > 64 | – | 0.5 (≈ 1.28 µM) | 0.14 | > 64 | 1.68 | > 64 | 0.125 (≈ 0.321 µM) | 2 (≈ 5.14 µM) | > 64 | > 64 | 1 (≈ 2.57 µM) | 0.5 (≈ 1.28 µM) | –
9 | – | – | – | CCNC(=O)Nc1cc(Nc2ccccc2)c(C(=O)Nc2ccc(N3CCOCC3)nc2)cn1 | > 64 | 4 (≈ 8.67 µM) | 8 | 1 (≈ 2.17 µM) | 0.11 | > 64 | 1.47 | > 64 | 0.25 (≈ 0.542 µM) | 1 (≈ 2.17 µM) | > 64 | > 64 | 2 (≈ 4.33 µM) | 0.5 (≈ 1.08 µM) | 16
10 | – | – | – | CCNC(=O)Nc1cc(Nc2cccnc2)c(C(=O)Nc2ccccc2)cn1 | > 64 | – | 2 | – | 0.43 | – | 1.46 | – | 0.25 (≈ 0.664 µM) | 1 (≈ 2.66 µM) | – | – | 1 (≈ 2.66 µM) | – | 2
